Entries after “also recorded” stand apart in the source; their conditions may differ. Read-outs that look alike come from different tables or passages of the source.
Assays:
[1] = target: T1, hSERT (Homo sapiens, UniProt P31645); experiment: Inhibition of hSERT-mediated [3H]5-HT uptake into human platelets; format: cell-based
[2] = target: T2, rDAT (Rattus norvegicus, UniProt P23977); experiment: Drug-evoked [3H]MPP+ release via rDAT in rat striatal synaptosomes; format: biochemical
[3] = target: rSERT (Rattus norvegicus, UniProt P31652); experiment: Drug-evoked [3H]5-HT release via rSERT in rat brain synaptosomes; format: biochemical; conditions: for Fold more potent than methcathinone as [3H]5-HT releasing agent: SERT release
[4] = target: hDAT (Homo sapiens, UniProt Q01959); experiment: Inhibition of hDAT-mediated [3H]DA uptake into HEK293-hDAT cells; format: cell-based
[5] = target: rNET (Rattus norvegicus, UniProt Q63380); experiment: Drug-evoked [3H]MPP+ release via rNET in rat brain synaptosomes; format: biochemical
[6] = target: T3, hNET (Homo sapiens, UniProt P23975); experiment: Inhibition of hNET-mediated [3H]NE uptake into C6-hNET cells; format: cell-based
[7] = system: horizontal locomotor activity; conditions: cited from earlier work; for Locomotor effects in vivo compared to methcathinone: ref Foley and Cozzi, 2003
[8] = target: T1, hSERT; conditions: read-out: SERT [3H]5-HT uptake inhibition IC50, ref Cozzi et al., 1999; cited from earlier work
[9] = system: extracellular dopamine in nucleus accumbens; experiment: In vivo microdialysis of nucleus accumbens, dialysate dopamine; design: species or system rat; conditions: i.v.; for Effect on extracellular dopamine in nucleus accumbens: rat, methcathinone 0.3 then 1.0 mg/kg, 4-TFMAP 1.0 then 3.0 mg/kg
Outline: (§1)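 Male Sprague-Dawley rats (300–350 g) under pentobarbital anaesthesia (60 mg/kg i.p.) get a jugular catheter and a nucleus accumbens guide cannula (1.6 mm lateral, 1.6 mm anterior to bregma, 6.0 mm below dura). Next morning, dialysate is collected every 20 min and assayed for DA and 5-HT by HPLC-ECD. After three stable baselines, two i.v. doses in saline (1 mL/kg) are given 60 min apart, with sampling for 120 min. Data are % of mean baseline; n=6 saline, 7 per drug; two-way ANOVA with Bonferroni.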

[10] = system: extracellular 5-HT in nucleus accumbens; experiment: In vivo microdialysis of nucleus accumbens, dialysate 5-HT; conditions: rat, i.v.; for Effect on extracellular 5-HT in nucleus accumbens: methcathinone 0.3 then 1.0 mg/kg, 4-TFMAP 1.0 then 3.0 mg/kg
Outline: as §1

[11] = target: T2, rDAT; conditions: read-out: DAT [3H]DA uptake inhibition IC50, ref Cozzi et al., 1999; cited from earlier work
[12] = target: T3, hNET; conditions: read-out: NET [3H]NE uptake inhibition IC50, ref Cozzi et al., 1999; cited from earlier work
[13] = system: human SERT; conditions: read-out: KM as SERT substrate, racemic, ref Cozzi and Foley, 2003; cited from earlier work
[14] = system: horizontal locomotor activity; experiment: Horizontal locomotor activity during microdialysis; format: in vivo; conditions: rat, i.v.; methcathinone 0.3 then 1.0 mg/kg, 4-TFMAP 1.0 then 3.0 mg/kg
Outline: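 Horizontal activity is recorded by a photobeam ring (2.54 cm spacing) in a 43 cm cubic arena, where rats stay overnight and during microdialysis. It is binned every 20 min, from 60 min before to 120 min after two sequential i.v. injections given 60 min apart (saline vehicle, 1 mL/kg). Data are normalized to % of three pre-injection bins and compared with saline controls (n=6; drugs n=7) by two-way ANOVA with Bonferroni.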

[15] = system: extracellular dopamine in nucleus accumbens; conditions: ref Baumann et al., 2012; Kehr et al. (2011); cited from earlier work
[16] = system: extracellular 5-HT in nucleus accumbens; conditions: ref Baumann et al., 2012; Kehr et al. (2011); cited from earlier work
[17] = SERT [3H]5-HT release EC50, rat brain synaptosomes, mean ±S.E.M.
[18] = read-out: NET [3H]MPP+ release EC50, mean ±S.E.M.

T1 sequence (P31645 whole entry): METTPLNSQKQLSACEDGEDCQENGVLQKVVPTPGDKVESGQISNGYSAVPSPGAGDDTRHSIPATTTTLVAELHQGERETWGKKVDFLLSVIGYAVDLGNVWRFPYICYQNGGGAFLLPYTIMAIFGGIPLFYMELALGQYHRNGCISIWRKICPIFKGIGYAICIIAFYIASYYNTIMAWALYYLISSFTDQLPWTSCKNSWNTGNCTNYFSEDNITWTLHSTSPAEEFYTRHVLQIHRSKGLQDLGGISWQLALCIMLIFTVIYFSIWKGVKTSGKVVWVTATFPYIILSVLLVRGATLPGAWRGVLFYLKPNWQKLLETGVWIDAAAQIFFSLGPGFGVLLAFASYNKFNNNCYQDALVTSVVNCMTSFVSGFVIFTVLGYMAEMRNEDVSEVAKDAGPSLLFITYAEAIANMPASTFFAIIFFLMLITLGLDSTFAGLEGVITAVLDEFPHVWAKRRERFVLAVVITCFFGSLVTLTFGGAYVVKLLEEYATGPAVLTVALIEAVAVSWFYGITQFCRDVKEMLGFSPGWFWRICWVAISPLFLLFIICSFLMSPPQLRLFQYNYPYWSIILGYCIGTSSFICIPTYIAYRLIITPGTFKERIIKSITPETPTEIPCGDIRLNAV
T3 sequence (P23975 whole entry): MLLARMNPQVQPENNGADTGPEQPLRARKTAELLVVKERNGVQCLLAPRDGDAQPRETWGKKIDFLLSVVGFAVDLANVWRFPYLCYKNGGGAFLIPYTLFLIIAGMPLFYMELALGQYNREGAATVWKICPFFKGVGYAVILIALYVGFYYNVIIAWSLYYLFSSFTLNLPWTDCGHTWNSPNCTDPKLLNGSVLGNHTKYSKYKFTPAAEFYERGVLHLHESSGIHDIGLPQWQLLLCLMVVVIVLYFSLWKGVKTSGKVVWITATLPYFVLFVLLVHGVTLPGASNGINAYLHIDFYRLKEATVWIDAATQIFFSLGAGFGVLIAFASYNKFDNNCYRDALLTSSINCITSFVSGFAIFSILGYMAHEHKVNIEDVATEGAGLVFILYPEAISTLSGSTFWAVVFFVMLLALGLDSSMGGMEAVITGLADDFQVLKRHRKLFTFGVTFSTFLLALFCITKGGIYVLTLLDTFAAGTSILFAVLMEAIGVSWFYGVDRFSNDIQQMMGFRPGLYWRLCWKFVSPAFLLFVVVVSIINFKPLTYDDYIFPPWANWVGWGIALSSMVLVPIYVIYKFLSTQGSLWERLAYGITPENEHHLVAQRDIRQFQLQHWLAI
T2 sequence (P23977 whole entry): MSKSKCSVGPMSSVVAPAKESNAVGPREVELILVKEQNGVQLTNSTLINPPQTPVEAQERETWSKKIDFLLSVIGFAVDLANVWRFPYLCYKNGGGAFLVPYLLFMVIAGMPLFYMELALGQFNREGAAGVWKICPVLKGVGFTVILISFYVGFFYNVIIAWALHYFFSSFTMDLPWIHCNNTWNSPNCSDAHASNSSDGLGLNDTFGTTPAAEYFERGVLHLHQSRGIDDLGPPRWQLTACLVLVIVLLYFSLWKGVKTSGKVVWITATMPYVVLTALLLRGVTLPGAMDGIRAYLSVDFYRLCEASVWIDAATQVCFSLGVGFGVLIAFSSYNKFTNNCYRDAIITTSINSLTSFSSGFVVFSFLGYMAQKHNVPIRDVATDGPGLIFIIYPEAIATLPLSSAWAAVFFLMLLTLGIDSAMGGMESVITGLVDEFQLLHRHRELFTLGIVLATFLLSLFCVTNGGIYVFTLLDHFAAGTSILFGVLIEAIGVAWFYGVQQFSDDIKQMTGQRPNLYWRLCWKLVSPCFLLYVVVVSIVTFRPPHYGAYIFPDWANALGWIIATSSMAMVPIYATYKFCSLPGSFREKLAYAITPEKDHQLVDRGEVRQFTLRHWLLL
Sequence of rNET (Q63380 1-617): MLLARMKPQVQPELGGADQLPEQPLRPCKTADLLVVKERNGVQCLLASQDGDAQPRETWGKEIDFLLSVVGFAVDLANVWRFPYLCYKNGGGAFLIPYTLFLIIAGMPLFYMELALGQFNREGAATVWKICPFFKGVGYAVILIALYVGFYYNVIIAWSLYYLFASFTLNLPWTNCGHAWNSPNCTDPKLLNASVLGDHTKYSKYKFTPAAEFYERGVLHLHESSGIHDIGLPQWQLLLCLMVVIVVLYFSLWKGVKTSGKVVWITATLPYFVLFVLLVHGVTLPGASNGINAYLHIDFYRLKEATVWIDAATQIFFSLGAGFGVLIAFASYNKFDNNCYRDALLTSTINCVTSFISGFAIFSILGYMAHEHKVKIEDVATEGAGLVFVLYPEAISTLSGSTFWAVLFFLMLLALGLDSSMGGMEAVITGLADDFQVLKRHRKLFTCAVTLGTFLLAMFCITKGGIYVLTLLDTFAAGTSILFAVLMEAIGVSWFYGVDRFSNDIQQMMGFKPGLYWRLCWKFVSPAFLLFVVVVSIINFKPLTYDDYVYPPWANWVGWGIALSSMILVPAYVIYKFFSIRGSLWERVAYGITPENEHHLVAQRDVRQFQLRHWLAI
Sequence of hDAT (Q01959 whole entry): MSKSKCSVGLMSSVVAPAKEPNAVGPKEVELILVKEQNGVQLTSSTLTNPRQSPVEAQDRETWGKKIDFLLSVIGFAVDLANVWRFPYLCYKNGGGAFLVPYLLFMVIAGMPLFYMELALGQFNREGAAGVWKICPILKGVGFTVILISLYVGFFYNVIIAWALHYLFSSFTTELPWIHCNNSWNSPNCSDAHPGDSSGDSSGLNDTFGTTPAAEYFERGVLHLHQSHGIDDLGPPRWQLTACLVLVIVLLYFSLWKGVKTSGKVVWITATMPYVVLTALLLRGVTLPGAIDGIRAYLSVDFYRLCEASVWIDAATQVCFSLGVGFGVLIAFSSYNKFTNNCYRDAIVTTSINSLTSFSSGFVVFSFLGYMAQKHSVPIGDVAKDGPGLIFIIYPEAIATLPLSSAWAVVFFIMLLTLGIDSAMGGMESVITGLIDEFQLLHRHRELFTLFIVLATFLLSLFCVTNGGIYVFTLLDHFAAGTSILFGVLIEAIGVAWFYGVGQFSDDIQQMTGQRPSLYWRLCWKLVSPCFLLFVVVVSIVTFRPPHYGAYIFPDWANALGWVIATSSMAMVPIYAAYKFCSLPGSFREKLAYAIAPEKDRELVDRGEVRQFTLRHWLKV
Sequence of rSERT (P31652 whole entry): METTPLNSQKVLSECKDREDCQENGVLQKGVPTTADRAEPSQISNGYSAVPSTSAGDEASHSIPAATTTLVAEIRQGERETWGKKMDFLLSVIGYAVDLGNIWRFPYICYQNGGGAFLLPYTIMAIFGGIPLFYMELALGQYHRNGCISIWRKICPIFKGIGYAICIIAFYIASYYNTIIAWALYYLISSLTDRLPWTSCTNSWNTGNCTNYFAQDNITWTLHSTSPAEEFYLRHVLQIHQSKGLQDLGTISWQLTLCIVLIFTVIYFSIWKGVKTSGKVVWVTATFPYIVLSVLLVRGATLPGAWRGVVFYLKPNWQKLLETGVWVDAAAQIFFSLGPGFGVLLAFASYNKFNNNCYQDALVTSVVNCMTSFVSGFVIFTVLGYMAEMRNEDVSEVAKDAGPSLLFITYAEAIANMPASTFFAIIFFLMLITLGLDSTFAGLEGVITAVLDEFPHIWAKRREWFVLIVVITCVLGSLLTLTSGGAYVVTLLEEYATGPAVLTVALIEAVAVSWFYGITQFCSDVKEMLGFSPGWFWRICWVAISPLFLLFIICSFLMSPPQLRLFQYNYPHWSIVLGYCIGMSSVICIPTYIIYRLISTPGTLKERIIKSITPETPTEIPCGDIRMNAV

Q: For `CNC(C)C(=O)c1cccc(C(F)(F)F)c1` (centres unmarked) [3-TFMAP, 2-(methylamino)-1-(3-trifluoromethylphenyl)propan-1-one], which IC50 [1] is on record?
A: 11.3 ± 0.4 µM

Q: What about the EC50 [2] of the same molecule?
A: 0.61 ± 0.09 µM

Q: What about the EC50 [3, 17] of the same molecule?
A: 0.38 ± 0.06 µM

Q: And the “Fold more potent than methcathinone as [3H]5-HT releasing agent” value [3]?
A: 10 fold

Q: And the IC50 [4]?
A: 136 ± 8 µM

Q: And the EC50 [5, 18]?
A: 2.7 ± 0.8 µM

Q: What about the IC50 [6] of the same molecule?
A: 3 ± 0.8 µM

Q: Which results are given for `CNC(C)C(=O)c1ccccc1C(F)(F)F` (centres unmarked) [2-TFMAP, 2-(methylamino)-1-(2-tri-fluoromethylphenyl)propan-1-one]?
A: IC50 [1]: 239 ± 13 µM; EC50 [2]: 8 ± 0.9 µM; EC50 [3, 17]: 8.4 ± 0.8 µM; IC50 [4]: 689 ± 160 µM; EC50 [5, 18]: 2.2 ± 0.3 µM; IC50 [6]: 10 ± 3 µM

Q: With `CNC(C)C(=O)c1ccc(Br)cc1` (centres unmarked) [4-bromomethcathinone] as the molecule, how does the “Locomotor effects in vivo compared to methcathinone” value [7] read?
A: fewer locomotor effects

Q: Which results are given for `CNC(C)C(=O)c1ccccc1` (centres unmarked) [Methcathinone, reference compound]?
A: IC50 [8]: 35 ± 5 µM; Potency as dopamine releasing agent relative to 5-HT releaser in vivo ([9]; rat nucleus accumbens): about twice as potent; Effect on extracellular dopamine in nucleus accumbens [9]: large dose-dependent increases; EC50 ([2]; read-out: DAT [3H]MPP+ release EC50, rat striatal synaptosomes, mean ±S.E.M.): 0.02 ± 0.001 µM; Effect on extracellular 5-HT in nucleus accumbens [10]: large dose-dependent increases; EC50 ([3]; read-out: SERT [3H]5-HT release EC50, rat brain synaptosomes, mean ±S.E.M.): 4 ± 1 µM; EC50 [5, 18]: 0.02 ± 0.003 µM; IC50 [11]: 0.36 ± 0.06 µM; IC50 [12]: 0.5 ± 0.1 µM

Q: For [^3H]methcathinone, which Km [13] is on record?
A: 0.244 µM

Q: For `CNC(C)C(=O)c1cccc(Br)c1` (centres unmarked) [3-bromomethcathinone], which “Locomotor effects in vivo compared to methcathinone” value [7] is on record?
A: fewer locomotor effects

Q: Which IC50 [1] does the source give for `CNC(C)C(=O)c1ccc(C(F)(F)F)cc1` (centres unmarked) [4-TFMAP, 2-(methylamino)-1-(4-trifluoromethylphenyl)propan-1-one] here?
A: 4.5 ± 0.6 µM

Q: What about the “Effect on extracellular dopamine in nucleus accumbens” value [9] of the same molecule?
A: no effect; also recorded: did not stimulate dopamine release

Q: And the “Effect on horizontal locomotor activity” value [14]?
A: no effect; also recorded: nor did it stimulate locomotor activity

Q: And the EC50 [2]?
A: 2.7 ± 0.3 µM

Q: What about the “Potency on dialysate 5-HT relative to methcathinone” value ([10]; nucleus accumbens) of the same molecule?
A: approximately 1/3

Q: And the “Effect on extracellular 5-HT in nucleus accumbens” value [10]?
A: increased extracellular 5-HT; also recorded: dose-related increase in 5-HT efflux

Q: What about the EC50 ([3]; EC50 for [3H]5-HT release at rSERT, rat brain synaptosomes) of the same molecule?
A: 0.186 µM

Q: And the EC50 [3, 17]?
A: 0.19 ± 0.03 µM

Q: What about the “Fold more potent than methcathinone as [3H]5-HT releasing agent” value [3] of the same molecule?
A: 10 fold

Q: What about the IC50 [4] of the same molecule?
A: 200 ± 50 µM

Q: What about the EC50 ([5]; read-out: EC50 for [3H]MPP+ release at rNET) of the same molecule?
A: 0.867 µM

Q: And the EC50 [5, 18]?
A: 0.9 ± 0.3 µM

Q: And the IC50 [6]?
A: 3 ± 0.9 µM

Q: What does the source list for `CNC(C)C(=O)c1ccc(C)cc1` (centres unmarked) [mephedrone, 4-methylmethcathinone]?
A: Effect on DA release in nucleus accumbens [15]: stimulated both 5-HT and DA release; Effect on 5-HT release in nucleus accumbens [16]: stimulated both 5-HT and DA release; Effect on locomotor activity ([7]; 1 and 3 mg/kg, ref Baumann et al., 2012, Kehr et al. (2011)): dose-related locomotor stimulation
